{"data": "Published values collected from several papers", "PDE10A": "cAMP and cAMP-inhibited cGMP 3',5'-cyclic phosphodiesterase 10A (PDE10A, Homo sapiens, UniProt Q9Y233)", "SLC6A3": "Sodium-dependent dopamine transporter (SLC6A3, Homo sapiens, UniProt Q01959)"}
{"Compound": "COc1ccc2c(Cc3ccc(OC)c(OC)c3)ncnc2c1", "target": "PDE10A", "assay": "enzyme activity, inhibitor, FP", "conditions": "0.1 µM", "inhibition [%]": 22}
{"Compound": "C#Cc1cc(-c2cc(Nc3nc(N[C@@H](C)c4ccc(F)cn4)ncc3Cl)n[nH]2)ccc1C=O", "target": "Dual specificity protein kinase CLK4 (CLK4, Homo sapiens, UniProt Q9HAZ1)", "assay": "enzyme activity, inhibitor", "conditions": "0.2 µM", "inhibition [%]": 53.5}
{"Compound": "CCOC(=O)[C@@]12C[C@@H]1[C@@H](n1cnc3c(NCc4cccc(Cl)c4)nc(C#Cc4ccc(Cl)s4)nc31)[C@H](O)[C@@H]2O", "target": "SLC6A3", "assay": "ligand displacement, radioligand", "conditions": "10 µM", "inhibition [%]": 75}
{"Compound": "CCN1/C(=C/C(C)=O)Sc2ccc(F)cc21", "target": "SLC6A3", "assay": "ligand displacement, radioligand", "conditions": "10 µM", "inhibition [%]": 1.26}
{"Compound": "Cc1cc(O)c(-c2ccc([C@@H](C)CN(C)C)cc2)c2c1[nH]c(=O)c1sccc12", "target": "Serine/threonine-protein kinase ATR (ATR, Homo sapiens, UniProt Q13535)", "assay": "cell-free assay, inhibitor", "conditions": "0.1 µM, lysate", "inhibition [%]": 8.12}
{"Compound": "NC/C(=C\\F)COc1cccc(Cn2c(=S)[nH]c(=O)c3[nH]cnc32)c1", "target": "D(3) dopamine receptor (DRD3, Homo sapiens, UniProt P35462)", "assay": "ligand displacement, radioligand", "conditions": "10 µM", "inhibition [%]": "< 50"}
{"Compound": "CCOC(=O)[C@@]12C[C@@H]1[C@@H](n1cnc3c(Nc4ccccc4)nc(C#Cc4ccc(Cl)s4)nc31)[C@H](O)[C@@H]2O", "target": "SLC6A3", "assay": "ligand displacement, radioligand", "conditions": "10 µM", "inhibition [%]": 89}
{"Compound": "Cc1cc(F)cc2c(CCC(=O)N[C@@H]3C(=O)NC[C@H]3O)c(-c3ccc(F)cc3)[nH]c12", "target": "SLC6A3", "assay": "cell-free assay", "conditions": "10 µM", "inhibition [%]": 17}
{"Compound": "COc1ccc2c(Cc3cccc(-c4ccccc4)c3)ncnc2c1", "target": "PDE10A", "assay": "enzyme activity, inhibitor, FP", "conditions": "0.1 µM", "inhibition [%]": 22}
{"Compound": "OC[C@@]12C[C@@H]1[C@@H](n1cnc3c(NCCCCCCc4ccccc4)nc(I)nc31)[C@H](O)[C@@H]2O", "target": "SLC6A3", "assay": "ligand displacement, radioligand", "conditions": "10 µM", "inhibition [%]": 79}
{"Compound": "COc1cc2ncnc(Cc3cccc(-c4ccccc4OC)c3)c2cc1OC", "target": "PDE10A", "assay": "enzyme activity, inhibitor, FP", "conditions": "0.1 µM", "inhibition [%]": 31}
{"Compound": "CCOC(=O)[C@@]12C[C@@H]1[C@@H](n1cnc3c(NCCCCCCc4ccccc4)nc(C#Cc4ccc(Cl)s4)nc31)[C@H](O)[C@@H]2O", "target": "SLC6A3", "assay": "ligand displacement, radioligand", "conditions": "10 µM", "inhibition [%]": 23}
{"Compound": "COc1ccc2c(Cc3cccc(-c4ccccc4)c3)ccnc2c1", "target": "PDE10A", "assay": "enzyme activity, inhibitor, FP", "conditions": "0.1 µM", "inhibition [%]": 22}
{"Compound": "CCOC(=O)[C@@]12C[C@@H]1[C@@H](n1cnc3c(NCc4cccc(Cl)c4)nc(I)nc31)[C@H](O)[C@@H]2O", "target": "SLC6A3", "assay": "ligand displacement, radioligand", "conditions": "10 µM", "inhibition [%]": 37}
{"Compound": "COc1ccc2ccnc(Cc3ccc(OC)c(OC)c3)c2c1", "target": "PDE10A", "assay": "enzyme activity, inhibitor, FP", "conditions": "0.1 µM", "inhibition [%]": 11}
{"Compound": "CC(C)C[C@H](NC(=O)[C@@H](NC(=O)[C@@H](NC(=O)[C@@H]1CCCN1C(=O)[C@@H](N)CCC(=O)O)C(C)C)[C@@H](C)O)C(=O)N[C@H](C(=O)O)[C@@H](C)O", "target": "Angiotensin-converting enzyme (ACE, Homo sapiens, UniProt P12821)", "assay": "enzyme activity, inhibitor", "conditions": "1.4 mM", "inhibition [%]": 47.2}
{"Compound": "c1ccc2c(Cc3ccc4cnn(C5COC5)c4c3)nccc2c1", "target": "PDE10A", "assay": "enzyme activity, inhibitor, FP", "conditions": "0.1 µM", "inhibition [%]": 6}
{"Compound": "CCOC(=O)[C@@]12C[C@@H]1[C@@H](n1cnc3c(NCCCCCc4ccccc4)nc(I)nc31)[C@H](O)[C@@H]2O", "target": "SLC6A3", "assay": "ligand displacement, radioligand", "conditions": "10 µM", "inhibition [%]": 85}
